From publication PMC5035790 (Annals of Oncology, 2016)
Marks after values point to notes of the source that are not given here.

Test system: patients with advanced solid tumors or non-Hodgkin's lymphoma
Assay: Phase I dose-escalation study: safety, tolerability, MTD, adverse events
Type: in vivo, human
Summary of the method: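 Adults with advanced solid tumours (plus NHL and type 2 diabetic expansion cohorts) received a 1-h IV infusion on days 1, 8 and 15 of 28-day cycles over 0.1–1.2 mg/kg. Accelerated titration escalated the dose by 100% per cohort. MTD was the highest dose given to six patients with ≤1 DLT. Fasting was 8 h pre- and 3 h post-start on cycle 1 day 1. AEs were assessed at planned times each cycle and at follow-up.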

[1] = diabetic expansion, 0.4 mg/kg, n=6
[2] = solid tumors expansion, 0.8 mg/kg, n=25

## COc1c(OCCCN2CCOCC2)ccc2c1N=C(NC(=O)c1cnc(N)nc1)N1CCN=C21 [copanlisib, Copanlisib]
Cohort 4, 0.8 mg/kg, n=7
  Drug-related hyperglycemia, grade 3: 4 (57) n (%)
  Drug-related hypertension, all grades: 1 (14) n (%)
  Drug-related hypertension, grade 3: 0 n (%)
  Drug-related nausea, all grades: 1 (14) n (%)
  Drug-related nausea, grade 3: 0 n (%)
  Drug-related oral cavity mucositis, all grades: 0 n (%)
  Drug-related oral cavity mucositis, grade 3: 0 n (%)
  Drug-related rash/desquamation, all grades: 0 n (%)
  Drug-related rash/desquamation, grade 3: 0 n (%)
  Drug-related vomiting, all grades: 1 (14) n (%)
  Drug-related vomiting, grade 3: 0 n (%)
Cohort 5, 1.2 mg/kg, n=3
  Any drug-related AE: 3 (100) n (%)
  Drug-related AEs of grade 3: 2 (67) n (%)
  Drug-related AEs of grade 4: 1 (33) n (%)
  Drug-related diarrhea, all grades: 0 n (%)
  Drug-related diarrhea, grade 3: 0 n (%)
  Drug-related fatigue, all grades: 0 n (%)
  Drug-related fatigue, grade 3: 0 n (%)
  Drug-related hyperglycemia, all grades: 3 (100) n (%)
  Drug-related hyperglycemia, grade 3: 1 (33) n (%)
  Drug-related hypertension, all grades: 0 n (%)
  Drug-related hypertension, grade 3: 0 n (%)
  Drug-related nausea, all grades: 1 (33) n (%)
  Drug-related nausea, grade 3: 0 n (%)
  Drug-related oral cavity mucositis, all grades: 0 n (%)
  Drug-related oral cavity mucositis, grade 3: 0 n (%)
  Drug-related rash/desquamation, all grades: 0 n (%)
  Drug-related rash/desquamation, grade 3: 0 n (%)
  Drug-related vomiting, all grades: 1 (33) n (%)
  Drug-related vomiting, grade 3: 0 n (%)
[1]
  Any drug-related AE: 5 (83) n (%)
  Drug-related AEs of grade 3: 3 (50) n (%)
  Drug-related AEs of grade 4: 0 n (%)
  Drug-related diarrhea, all grades: 1 (17) n (%)
  Drug-related diarrhea, grade 3: 0 n (%)
  Drug-related fatigue, all grades: 0 n (%)
  Drug-related fatigue, grade 3: 0 n (%)
  Drug-related hyperglycemia, all grades: 1 (17) n (%)
  Drug-related hyperglycemia, grade 3: 1 (17) n (%)
  Drug-related hypertension, all grades: 2 (33) n (%)
  Drug-related hypertension, grade 3: 2 (33) n (%)
  Drug-related nausea, all grades: 2 (33) n (%)
  Drug-related nausea, grade 3: 0 n (%)
  Drug-related oral cavity mucositis, all grades: 0 n (%)
  Drug-related oral cavity mucositis, grade 3: 0 n (%)
  Drug-related rash/desquamation, all grades: 1 (17) n (%)
  Drug-related rash/desquamation, grade 3: 1 (17) n (%)
  Drug-related vomiting, all grades: 0 n (%)
  Drug-related vomiting, grade 3: 0 n (%)
During the study
  diabetic ketoacidosis: no patients
Laboratory finding
  patients with elevated aminotransferase grade ≥3: five
n=57
  patients who discontinued because of AEs: Four
n=57, text
  hyperglycemia grade 4, regardless of causality: 2%
Six of 57 patients
  serious drug-related AEs: 11%
[2]
  Any drug-related AE: 20 (80) n (%)
  Drug-related AEs of grade 3: 12 (48) n (%)
  Drug-related AEs of grade 4: 0 n (%)
  Drug-related diarrhea, all grades: 2 (8) n (%)
  Drug-related diarrhea, grade 3: 0 n (%)
  Drug-related fatigue, all grades: 2 (8) n (%)
  Drug-related fatigue, grade 3: 0 n (%)
  Drug-related hyperglycemia, all grades: 15 (60) n (%)
  Drug-related hyperglycemia, grade 3: 8 (32) n (%)
  Drug-related hypertension, all grades: 5 (20) n (%)
  Drug-related hypertension, grade 3: 2 (8) n (%)
  Drug-related nausea, all grades: 7 (28) n (%)
  Drug-related nausea, grade 3: 0 n (%)
  Drug-related oral cavity mucositis, all grades: 2 (8) n (%)
  Drug-related oral cavity mucositis, grade 3: 0 n (%)
  Drug-related rash/desquamation, all grades: 6 (24) n (%)
  Drug-related rash/desquamation, grade 3: 2 (8) n (%)
  Drug-related vomiting, all grades: 3 (12) n (%)
  Drug-related vomiting, grade 3: 0 n (%)
total, n=57
  Any drug-related AE: 49 (86) n (%)
  Drug-related AEs of grade 3: 29 (51) n (%)
  Drug-related AEs of grade 4: 2 (4)^b n (%)
  Drug-related diarrhea, all grades: 9 (16) n (%)
  Drug-related diarrhea, grade 3: 1 (2) n (%)
  Drug-related fatigue, all grades: 6 (11) n (%)
  Drug-related fatigue, grade 3: 0 n (%)
  Drug-related hyperglycemia, all grades: 36 (63) n (%)
  Drug-related hyperglycemia, grade 3: 17 (30) n (%)
  Drug-related hypertension, all grades: 12 (21) n (%)
  Drug-related hypertension, grade 3: 8 (14) n (%)
  Drug-related nausea, all grades: 21 (37) n (%)
  Drug-related nausea, grade 3: 0 n (%)
  Drug-related oral cavity mucositis, all grades: 6 (11) n (%)
  Drug-related oral cavity mucositis, grade 3: 0 n (%)
  Drug-related rash/desquamation, all grades: 9 (16) n (%)
  Drug-related rash/desquamation, grade 3: 4 (7) n (%)
  Drug-related vomiting, all grades: 7 (12) n (%)
  Drug-related vomiting, grade 3: 0 n (%)
Two patients, three events
  patients with drug-related grade 4 AEs: 4%
